# Measured values as given in publication PMC4807855 (Bioorganic & medicinal chemistry, 2014).
# Where a name gives a salt, the structure may show the parent alone.
# How the values were obtained:
# [1] = target: T1, PfENR (Plasmodium falciparum, UniProt Q9BJJ9); experiment: PfENR continuous inhibition assay; format: biochemical; settings: for PfENR inhibition in real-time assay: 25 μM of each candidate inhibitor, with and without NAD+ preincubation
# [2] = target: T1, PfENR; experiment: Reversibility of celastrol binding; format: biochemical; settings: incubation at 5 times the IC50 (15 μM), 45 min, 25 °C
# [3] = target: iodoacetamide-treated PfENR (Plasmodium falciparum, UniProt Q9BJJ9); experiment: Celastrol inhibition of iodoacetamide-treated PfENR; format: biochemical; settings: celastrol 50 μM
# How it was run: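 PfENR alkylated with 1 mM iodoacetamide in 100 mM ammonium bicarbonate, 60 min, 25 °C, dark; excess reagent removed by desalting column. Treated enzyme preincubated 45 min at 25 °C with test compound (final 50 μM), 50 μM NAD+, 20 mM Tris/HCl pH 7.4, 150 mM NaCl and 0.01% Triton-X. Activity tested with and without DMSO (5% of volume).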
# [4] = test system: whole-cell blood-stage P. falciparum; settings: at 1 μM, cell culture; ref 33 (printed 32); cited from earlier work
# [5] = test system: chloroquine-sensitive P. falciparum NF; settings: read-out: whole-cell IC50; cited from earlier work
# [6] = target: T1, PfENR; experiment: PfENR substrate kinetics; format: biochemical; settings: without NAD+ preincubation; for Km / kcat: substrate varied, other substrate held constant
# [7] = Solubility under assay conditions; format: physicochemical; settings: PfENR assay reaction mixture
# [8] = target: T1, PfENR; settings: cited from earlier work
compound,measurement,setting,value
"CC(C)=CCC[C@]1(C)C=Cc2c(O)c3c(c(CC=C(C)C)c2O1)O[C@]12C(=C[C@@H]4C[C@H]1C(C)(C)O[C@@]2(C/C=C(/C)C(=O)O)C4=O)C3=O [compound 4, gambogic acid]",PfENR inhibition in real-time assay,[1],no ENR inhibition
"CC1=C(O)C(=O)C=C2C1=CC=C1[C@@]2(C)CC[C@@]2(C)[C@@H]3C[C@](C)(C(=O)O)CC[C@]3(C)CC[C@]12C [compound 1, celastrol]",IC50 against PfENR (summary statement),[1],low-micromolar range
same,Ki,[1],5.3 µM
same,IC50,"[1]; IC50, PfENR inhibition, in the presence of 0.01% Triton-X",3.4 µM
same,IC50,[1]; IC50 against PfENR (summary statement),~5 µM
same,IC50,"[1]; average IC50, PfENR inhibition, with NAD+ preincubation (50 μM, 45 min, 25 °C)",5.9 µM
same,IC50,"[1]; average IC50, PfENR inhibition, without NAD+ preincubation",4.7 µM
same,inhibition mechanism,[1]; varied crotonyl-CoA at fixed NADH,noncompetitive inhibition
same,PfENR activity after incubation with inhibitor and 100-fold dilution,[2],identical to the DMSO control
same,inhibition of iodoacetamide-treated PfENR,[3],comparable to that of the untreated protein
same,growth inhibition of whole-cell blood-stage P. falciparum,[4],≥ 70%
same,IC50,[5],560 µM
NC(=O)C1=CN([C@@H]2O[C@H](COP(=O)(O)OP(=O)(O)OC[C@H]3O[C@@H](n4cnc5c(N)ncnc54)[C@H](O)[C@@H]3O)[C@@H](O)[C@H]2O)C=CC1 [NADH],Km,[6],240 ± 40 µM
same,kcat,[6],3.8 ± 1.0 s⁻¹
"C/C=C/C(=O)SCCNC(=O)CCNC(=O)[C@H](O)C(C)(C)COP(=O)(O)OP(=O)(O)OC[C@H]1O[C@@H](n2cnc3c(N)ncnc32)[C@H](O)[C@@H]1OP(=O)(O)O [crotonyl-CoA, crotonyl coenzyme A trilithium salt]",Km,[6],170 ± 60 µM
same,kcat,[6],1.0 ± 0.2 s⁻¹
same,kcat/Km ratio,[6],6000 ± 1100 M⁻¹ s⁻¹
"CC[C@@]1(O)C[C@H](O[C@H]2C[C@H](N(C)C)[C@H](O[C@H]3C[C@H](O)[C@H](O[C@H]4CCC(=O)[C@H](C)O4)[C@H](C)O3)[C@H](C)O2)c2c(cc3c(c2O)C(=O)c2c(O)cccc2C3=O)[C@H]1C(=O)OC [compound 2, aclacinomycin A (aclarubicin)]",PfENR inhibition in real-time assay,[1],increase in absorbance relative to the DMSO and cerulenin controls
same,solubility,[7],≤ 25 µM
"Oc1cc(Cl)ccc1Oc1ccc(Cl)cc1Cl [triclosan (TCL), triclosan]",PfENR inhibition in real-time assay,[1],no change in NADH consumption
same,PfENR inhibitor potency (literature),[8],picomolar
"C/C=C/C/C=C/CCC(=O)[C@H]1O[C@H]1C(N)=O [cerulenin (CR), cerulenin]",PfENR inhibition in real-time assay,[1],no PfENR inhibition
dihydroergotoxine [compound 3],PfENR inhibition in real-time assay,[1],no ENR inhibition
